Calls of active or inactive are those of the source. The rule behind the calls is not given here.
Assays:
Rattus norvegicus [1] = species on record: Rattus norvegicus; assay: Effective dose at which 50% of the rats show at least a 25% decrease of blood glucose levels compared to controls; format: functional
In short: (§1)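 Overnight-fasted male rats (Sprague–Dawley SIV-50 or Mus Rattus, 160–200 g), 6–12 per group, dosed orally at 10 mL/kg as neutral aqueous solution or 1:1 Cremophor EL/water emulsion. Retro-orbital blood glucose by HK/G6PDH before and 2, 4, 6 h post-dose. ED50 (25%) = dose at which 50% of rats show ≥25% fall versus controls. Derived by linear or log-linear regression over at least four doses.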

[2] = Tested for its effect on hepatic epoxide hydrolase; No significant inhibition up to 1e-3 mol/L
Rattus norvegicus [3] = assay: Ability to decrease blood glucose levels in fasted rats at the dose of 0.6 mmol/kg was determined; format: functional
In short: (§2)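 Male Sprague–Dawley SIV-50 or Mus Rattus rats (160–200 g), 6–12 per group, fasted overnight. Oral tube dosing as neutral aqueous solution or 1:1 Cremophor EL/water emulsion, 10 mL/kg. Retro-orbital blood taken before and at 2, 4 and 6 h; glucose measured enzymatically (HK/G6PDH). Change expressed relative to controls; two-sided Student's t test.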

Rattus norvegicus [4] = assay: Ability to decrease blood glucose levels in fasted rats at the dose of 0.6 mmol/kg was determined; No effect; format: functional, organism-based; in short: as §2
Rattus norvegicus [5] = species on record: Rattus norvegicus; assay: Effective dose at which 50% of the rats show at least a 25% decrease of blood glucose levels compared to controls; Reverse effect at higher dose
[6] = Compound was tested for its lethality in mice when administered perorally; format: ADME, organism-based; settings: mouse, in vivo, po
In short: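 Groups of five female NMR mice (22-26 g), water ad libitum, food reduced to 50 g/kg body weight 18 h before dosing; single oral administration.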

Rattus norvegicus [7] = species on record: Rattus norvegicus; assay: Effective dose at which 50% of the rats show at least a 25% decrease of blood glucose levels compared to controls; Not feasible; format: functional, organism-based; in short: as §1

Row | Compound | ED50 (Rattus norvegicus [1]) | Effect [2] | Decrease (Rattus norvegicus [3]) | Decrease (Rattus norvegicus [4]) | other results
1 | CCOC(=O)C1(CCCCc2ccccc2)CO1 (stereo not given) | 600 µmol/kg | No significant inhibition up to 1e-3 mol/L | <44% | – | –
2 | CCOC(=O)C1(CCCc2ccccc2)OC12CCCCC2 (stereo not given) | – | – | – | inactive | –
3 | CCOC(=O)C1(CCCc2ccc(OC)cc2)CO1 (stereo not given) | – | – | – | inactive | –
4 | CCOC(=O)C1(CCCc2ccc(C(C)(C)C)cc2)CO1 (stereo not given) | – | – | – | inactive | –
5 | O=C([O-])C1(CCCc2cccc(C(F)(F)F)c2)CO1.[Na+] (stereo not given) | 80 µmol/kg | No significant inhibition up to 1e-3 mol/L | <77% | – | –
6 | CCOC(=O)C1(CCCCCc2ccccc2)CO1 (stereo not given) | – | No significant inhibition up to 1e-3 mol/L | <18% | – | ED50 (Rattus norvegicus [5]): 80 µmol/kg; LD50 [6]: 880 µmol/kg
7 | CCOC(=O)C1(CCCc2cccc(C(F)(F)F)c2)CO1 (stereo not given) | 170 µmol/kg | No significant inhibition up to 1e-3 mol/L | <47% | – | LD50 [6]: 860 µmol/kg
8 | CCOC(=O)C1(CCCc2ccc(Cl)cc2)OC12CCCCC2 (stereo not given) | – | – | – | inactive | –
9 | CCOC(=O)C1(CCCc2ccc(Cl)cc2)OC1(C)C (stereo not given) | – | – | 10% | – | –
10 | CCOC(=O)C1(CCCc2ccc(Cl)cc2)CO1 (stereo not given) | 200 µmol/kg | No significant inhibition up to 1e-3 mol/L | <30% | – | LD50 [6]: 2720 µmol/kg
11 | CCOC(=O)C1(CCCCCCCCc2ccccc2)CO1 (stereo not given) | – | – | – | inactive | –
12 | CCOC(=O)C1(CCCc2ccc(C)cc2)CO1 (stereo not given) | – | No significant inhibition up to 1e-3 mol/L | <27% | – | –
13 | CCOC(=O)C1(CCCc2ccccc2)CO1 (stereo not given) | 1170 µmol/kg | No significant inhibition up to 1e-3 mol/L | <19% | – | –
14 | CCOC(=O)C1(CCCc2ccccc2Cl)CO1 (stereo not given) | – | – | <11% | – | –
15 | CCOC(=O)C1(CCCCCc2ccc(Cl)cc2)CO1 (stereo not given) | 20 µmol/kg | No significant inhibition up to 1e-3 mol/L | 80% | – | LD50 [6]: 930 µmol/kg
16 | O=C([O-])C1(CCCCCc2ccc(Cl)cc2)CO1.[Na+] (stereo not given) | 30 µmol/kg | No significant inhibition up to 1e-3 mol/L | 80% | – | LD50 [6]: 1640 µmol/kg
17 | CCOC(=O)C1(CCCCCCCc2ccc(Cl)cc2)CO1 (stereo not given) | 270 µmol/kg | – | <49% | – | LD50 [6]: 950 µmol/kg

Row | Compound | ED50 (Rattus norvegicus [1]) | Effect [2] | Decrease (Rattus norvegicus [3]) | Decrease (Rattus norvegicus [4]) | other results
18 | NC(=O)C1(CCCc2ccccc2)CO1 (stereo not given) | – | – | – | inactive | –
19 | CCOC(=O)C1(CCCc2ccc(Cl)c(Cl)c2)CO1 (stereo not given) | 330 µmol/kg | No significant inhibition up to 1e-3 mol/L | <29% | – | LD50 [6]: 2870 µmol/kg
20 | CCOC(=O)C1(CCCc2cccc(Cl)c2)CO1 (stereo not given) | 680 µmol/kg | – | <26% | – | –
21 | O=C([O-])C1(CCCCCc2ccccc2)CO1.[Na+] (stereo not given) | – | No significant inhibition up to 1e-3 mol/L | <29% | – | ED50 (Rattus norvegicus [7]): inactive; LD50 [6]: 1060 µmol/kg
22 | CCOC(=O)C1(Cc2ccccc2)CO1 (stereo not given) | – | No significant inhibition up to 1e-3 mol/L | – | inactive | –
23 | COC(=O)C1OC1CCCc1ccccc1 (stereo not given) | – | – | – | inactive | –
24 | CCN(CC)C(=O)C1(CCCc2ccccc2)CO1 (stereo not given) | – | – | – | inactive | –
25 | CCOC(=O)C1OC1CCc1ccccc1 (stereo not given) | – | – | – | inactive | –
26 | CCOC(=O)C1(CCCc2cc(Cl)ccc2OC)CO1 (stereo not given) | – | – | – | inactive | –
27 | CCNC(=O)C1(CCCc2ccccc2)CO1 (stereo not given) | – | – | – | inactive | –
28 | O=C([O-])C1(CCCc2ccc(Cl)cc2)CO1.[Na+] (stereo not given) | 180 µmol/kg | – | <68% | – | –
29 | CCOC(=O)C1(CCc2ccccc2)CO1 (stereo not given) | – | No significant inhibition up to 1e-3 mol/L | – | inactive | –
30 | CCOC(=O)C1(CCCc2ccccc2)OC1(C)C (stereo not given) | – | – | – | inactive | –
31 | CCOC(=O)C1(CCCc2ccc(F)cc2)CO1 (stereo not given) | – | – | <37% | – | LD50 [6]: 3960 µmol/kg
32 | CCOC(=O)C1(CCCCCCc2ccccc2)CO1 (stereo not given) | – | – | 24% | – | ED50 (Rattus norvegicus [7]): inactive
33 | CCOC(=O)C1(CCCCCCCc2ccccc2)CO1 (stereo not given) | – | – | 18% | – | ED50 (Rattus norvegicus [7]): inactive
